Reference: PubChem BioAssay AID504382 (The Scripps Research Institute Molecular Screening Center, 2011)
Out of some 2,500 compounds screened, about 460 (18%) were called active. A selection follows. Unmarked numbers belong to inactive results.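 The calls were made as follows: active = mean activation above a cutoff of low control average plus 3 SD from the earlier screen (cut at about 12% in these data); inactive = the rest.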

Assay: compound fluorescence interference without thin filaments, confirmation, artefact control for cardiac RTF calcium sensitizer project, biochemical (AID 504382)
Conditions: IANBD fluorescence interference counterscreen, buffer, EC20 Ca2+; at 7.2 µM; stronger effect = higher value; scaled: EC20 calcium 0, EC100 calcium 100
Procedure, shortened: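 Medium: MOPS/KCl/MgCl2/EGTA/NTA/DTT buffer, pH 7.2 | Reagent: EC20 calcium, 0.472 mM | Compound dosing: 7.2 µM single dose | Times: 15 min compound exposure at 25 °C | Signal: Fluorescence, 480/540 nm | Measure: Interference relative to controls | Repeats: Triplicate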

Compound	fluorescence artifact activation
O=C(Nc1ccc(N2CCN(C(=O)c3ccco3)CC2)cc1)c1ccc(F)cc1	0.11%
O=C(C1=NN(c2ccccc2)C2C(=O)N(c3ccc(Cl)cc3)C(=O)C12)c1ccccc1 (stereo not drawn)	-0.02%
O=C(c1cccc(F)c1)N1CCN(C(=O)c2cc(-c3ccc(Cl)cc3Cl)on2)CC1	0.33%
Nc1ccc2nc3c(=O)[nH]c(=S)[nH]c3nc2c1	6.07%
CN(C)c1ccc(/C=C2\NC(=S)N(Cc3ccccc3)C2=O)cc1	91.1% (active)
C=CCOc1ccccc1CNc1cccc(F)c1	1.22%
CC(C(=O)N1CCc2ccccc2C1)N1C(=O)c2ccccc2C1=O (stereo not drawn)	0.12%
COc1cccc(S(=O)(=O)Nc2cccc(C(=O)N3CCCCCC3)c2)c1	0.03%
Cc1sc(NC(=O)CSc2nnc(C(C)C)n2C)c(C#N)c1C	21.9% (active)
CC1(C)CC(=O)C(CC2CCCCC2=O)C(=O)C1 (stereo not drawn)	0.76%
CCCCCn1nc(-c2ccccc2)c2nc3ccccc3nc21	20.1% (active)
O=C1c2ccccc2-c2onc3c(N4CCN(CCO)CC4)cc(N4CCN(C(=O)c5ccco5)CC4)c1c23	0.06%
Cc1[nH]c(=S)c(C#N)c(C)c1CCC#N	10.6%
COc1ccc(Nc2nc3ccc(C)cc3cc2C#N)c(OC)c1	0.04%
CC1=CC(=C(C#N)c2nc3ccccc3s2)C=C(C)N1c1ccc(F)cc1	11.2%
CCOC(=O)c1c(C(C)(C)C)oc2ccc(OCC#N)cc12	0.48%
Cc1cc(Br)c2c(c1)C(O)(N1CCCCC1C)C(=O)N2 (stereo not drawn)	1.99%
COc1cccc(N=C2NC(=O)/C(=C/c3cc([N+](=O)[O-])ccc3O)S2)c1	0.01%
COc1ccccc1-[n+]1c(C)cc(/C=C2\Sc3ccccc3N2C)cc1C	0.15%
C/C(=N/NC(=O)c1cc(C)[nH]n1)c1ccco1	0.79%
CN(C)c1ccc(/C=C/c2nc3ccccc3c(=O)n2CCO)cc1	127% (active)
CCc1ccc(/C=C2\Oc3c(ccc(O)c3CN3CCN(C)CC3)C2=O)cc1	-0.01%
Cc1cc2nc3c(=O)[nH]c(=O)[nH]c3nc2c([N+](=O)[O-])c1N	0.02%
O=C(O)c1ccccc1-c1ccc(/C=C/c2cc(C(F)(F)F)[nH]c(=O)n2)o1	0.16%

Compound	fluorescence artifact activation
CC(=O)c1ccc(S(=O)(=O)Nc2ccc(C(=O)N3CCC3)cc2)cc1	0.27%
CCN(CC)c1ccc2cc(S(=O)(=O)c3ccc(Cl)cc3)c(=O)oc2c1	156% (active)
Cc1cc(C)n(-c2ccc([N+](=O)[O-])cc2-c2nn[nH]n2)n1	2.39%
CCOc1cc(C#N)ccc1OCC(=O)N1CCc2ccccc2C1	0.13%
CC1(C)CC(=O)C(C=Nc2cc(C(=O)c3ccccc3)ccc2N)=C(O)C1	6.24%
Cc1nn(C)c(C(=O)N2CCc3ccccc32)c1Br	23.4% (active)
COc1cccc(/C=C/C(=C2\C(=O)N(c3ccccc3)N=C2C)c2ccc(Br)cc2)c1OC	0.1%
CCN(CC)C(=O)c1ccc(/C=C/c2c[nH]c3ccccc23)[n+](C)c1	0.26%
N#C/C(=C\c1ccc(N2CCCCC2)o1)C(=O)Nc1cccc(Br)c1	1.73%
C/C(Cn1cnc([N+](=O)[O-])n1)=N\NC(=O)c1cccc(F)c1	0.05%
COc1ccc(N2C(N)=NC(N)=NC2(C)C)cc1	-0.01%
CN(C)c1ccc(/C=C2\SC(=S)N(Nc3ncc(C(F)(F)F)cc3Cl)C2=O)cc1	1.93%
O=C1CCC(=O)N1CC(O)COc1ccccc1 (stereo not drawn)	61.5% (active)
CCOC(=O)c1sc2nc(C)nc(SCC(=O)NC3CCS(=O)(=O)C3)c2c1C (stereo not drawn)	8.03%
COc1ccc(S(=O)(=O)N2CN(Cc3ccco3)c3nc4ccccc4nc32)cc1	37.3% (active)
O=C1N/C(=C\c2ccsc2)C(=O)N1Cc1ccc(F)cc1	0.11%
C=CCNc1sc(C(=O)c2ccc(Br)s2)c(N)c1C#N	37% (active)
COc1ccc(CCNc2cc(C)[nH]c(=O)c2)cc1OC	0.6%
O=C(C1=C(O)C(=O)N(c2nccs2)C1c1ccccc1)c1cc2ccccc2o1 (stereo not drawn)	-0.02%
C#CCOCCOCCOCCNc1nc(N2CCN(C(=O)CCCCCCCCCCNC(=O)[C@@H](CCSC)n3cc(CCO)nn3)CC2)nc(N2CCN(C(=O)CCCCCCCCCCNC(=O)[C@H](CCSC)n3cc(CCO)nn3)CC2)n1	0.15%
COc1cc(/C=C2/SC(=S)N(CCC(=O)Nc3ccccc3)C2=O)cc(OC)c1OC	0.06%
COc1cccc2c1C(=O)c1c(O)c3c(c(O)c1C2=O)C[C@](O)(C(C)=O)C[C@H]3O[C@@H]1C[C@@H](N)[C@@H](O)[C@@H](C)O1	-0.05%
CC(=O)[C@H]1[C@H](C#N)C[C@H]2[C@@H]3CC=C4C[C@@H](O)CC[C@]4(C)[C@H]3CC[C@@]21C	10.9%
CC(=O)c1ccc2noc(-c3ccc(C)cc3)c2c1	0.23%

Compound	fluorescence artifact activation
CN(/N=C/c1ccc(N(C)C)cc1)C1=NS(=O)(=O)c2ccccc21	6.25%
NC(=O)c1c(NC(=O)C2COc3ccccc3O2)sc2c1CCN(Cc1ccccc1)C2 (stereo not drawn)	0.08%
O=C1/C(=C/c2cccc(F)c2)Oc2cc(O)ccc21	-0.06%
CCCC1OC23CCCCC2C(C#N)(C#N)C1(C#N)C(=N)O3 (stereo not drawn)	36.8% (active)
COc1ccc(OC)c(NC(=O)CNC(=O)Cn2c(C)cc3ccccc3c2=O)c1	1380% (active)
Brc1ccc(C2=CC(c3ccco3)n3ncnc3N2)cc1 (stereo not drawn)	0.04%
CC(C)(C)c1cc(NCc2ccccn2)n2ncc(-c3ccc(Cl)cc3)c2n1	0.93%
Cc1ccc(NC(=O)CO/N=C/c2ccc(N(C)C)cc2)cc1	0.03%
O=C(CNC(=O)C12CC3CC(CC(C3)C1)C2)OCC(=O)N1CCCCC1	0.38%
CN1/C(=C\C=C2/SC(=S)N(CC(=O)O)C2=O)C(C)(C)c2ccccc21	0.11%
Cc1ccc([C@@H]2C3COCC=C3C(C#N)=C(N)C2(C#N)C#N)o1 (stereo partly drawn)	0.32%
CN(C)c1ccc(N=Cc2nc(-c3ccccc3)oc2O)cc1	7.65%
O=C(CSc1n[nH]c(-c2cccs2)n1)N1CCOCC1	-0.05%
CC(Sc1nc2ncc(Cl)cc2[nH]1)C(=O)Nc1ccc(C(N)=O)cc1 (stereo not drawn)	-0.03%
CCOC(=O)c1c(NC(=O)c2ccno2)c2cc([N+](=O)[O-])ccc2n1C	0%
COc1cc(C(=O)Nc2ccc(Cl)c(C(F)(F)F)c2)cc(OC)c1OC	0.1%
O=C(O)c1ccc(-n2c(/C=C/c3cccc([N+](=O)[O-])c3)nc3ccccc3c2=O)cc1	0.47%
C=CCn1c(C)cc(-c2csc(N)n2)c1C	2.95%
Cc1ccc(/C=C2\Oc3c(ccc(O)c3CN3CCN(CCO)CC3)C2=O)cc1	4.11%
Cc1ncc(CO)c2cc(-c3nnc(Nc4ccc5c(c4)OCO5)s3)c(=O)oc12	23.2% (active)
O=c1c2ccccc2nc(SCc2nc(-c3ccccc3)no2)n1-c1ccc(F)cc1	0.14%
Cc1ccsc1C1C=C(c2cccc(Br)c2)Nc2ncnn21 (stereo not drawn)	-0.01%
O=c1c(-c2ccc(O)cc2O)coc2cc(O)cc(O)c12	0.09%
COC(=O)c1ccc2c(c1)NC1=C(C(=O)CC(C)(C)C1)C(c1ccncc1)N2 (stereo not drawn)	0.26%

Compound	fluorescence artifact activation
Cc1ccccc1C(=O)NC(=S)NC1CC1	0.12%
O=C(Nn1cnnc1)c1cc([N+](=O)[O-])cc([N+](=O)[O-])c1	0.03%
CN1CCCC(OC(=O)c2ccccc2Br)C1 (stereo not drawn)	20.7% (active)
CCN(C(=O)c1cnc(NC(C)C)cc1C(F)(F)F)c1ccc(Cl)cc1	-0.05%
Cc1cccc(NC(=O)CN2C(=O)N/C(=C/c3ccc(C)s3)C2=O)c1	0.09%
CCN(CC)c1ccc2c(Cl)c(Br)c(=O)oc2c1	0.1%
CCCCCCSc1ccc([C@@H]2[C@H]3C(=O)N(CC)C(=O)[C@H]3[C@]3(C(=O)OC)CCCCN23)cc1OC	-0.04%
Cc1c(N=C2N=C(NC(=O)Nc3ccc(Cl)cc3)c3ccccc32)c(=O)n(-c2ccccc2)n1C	20.3% (active)
Cc1noc(C)c1C(=O)Nc1nc2ccccc2s1	38.5% (active)
CCC(CC)C(=O)c1c[nH]c(C(=O)N2CCN(c3ccccc3F)CC2)c1	17% (active)
N#C/C(=C\c1ccc(N2CCCCC2)o1)C(N)=O	2.99%
COc1ccc(OC)c(C2C3CN(C(C)C)CC=C3C(C#N)=C(N)C2(C#N)C#N)c1 (stereo not drawn)	1.64%
O=C(O)CN1C(=O)/C(=C\c2cn(CC(=O)N3CCOCC3)c3ccccc23)SC1=S	4.83%
COc1ccc(CNc2oc(COc3ccccc3)nc2C#N)cc1	21.9% (active)
COc1ccc(Cn2nnc3ccccc32)cc1	0.37%
COc1ccc(/C=N/NC(=O)Cn2c(Cc3ccc(OC)c(OC)c3)nc3ccccc32)cc1	1.63%
Cn1nccc1NC(=O)Nc1cccc(Cl)c1Cl	13.5% (active)
O=C(CCC1CCCN(C(=O)C2=CCCC2)C1)N1CCN(c2ccccn2)CC1 (stereo not drawn)	-0.04%
CCOC(=O)c1c(=O)n(O)c2ccc(OC)cc2[n+]1[O-]	0.13%
COCCN(CCOC)Cc1c(O)ccc2c1O/C(=C\c1ccco1)C2=O	0.11%
Cc1nc(NC(=O)C(Cl)Cl)sc1C(=O)N(C)C	0.56%
